NF-kB neuron act = raises NF-kB expression in human neuronal cells. 190,000 compounds, 1.6% hits. NF-kB reporter expression; active compounds read high. fold change at 12.5 µM; in the data active = fold change above about 3.3
Pf gamet viab = P. falciparum stage V gametocyte viability inhibition; P. falciparum stage V gametocytes, ATP luminescence, 24 h; inhibition, % at 10.9 µM; 150,000 compounds, 0.065% hits; AID 743093;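 active = inhibition above the mean plus 3 SD of compounds within the control limits, set per campaign, cut at about 38% in these data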;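 also: 0% = DMSO wells and 100% = medium only without gametocytes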
FLuc stim CS = firefly luciferase counter-screen for stimulation assays; P08659; ATPlite luciferase biochemical, luminescence, 10 min; 0 = ATP-free wells, 1 = DMSO control; activation factor at 10 µM; 200,000 tested, under 10 active; AID 1027;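 active = luciferase activation factor, scaled between plate controls, of at least 2 with compound at 10 µM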
Target sequence (P08659 whole entry, looked up): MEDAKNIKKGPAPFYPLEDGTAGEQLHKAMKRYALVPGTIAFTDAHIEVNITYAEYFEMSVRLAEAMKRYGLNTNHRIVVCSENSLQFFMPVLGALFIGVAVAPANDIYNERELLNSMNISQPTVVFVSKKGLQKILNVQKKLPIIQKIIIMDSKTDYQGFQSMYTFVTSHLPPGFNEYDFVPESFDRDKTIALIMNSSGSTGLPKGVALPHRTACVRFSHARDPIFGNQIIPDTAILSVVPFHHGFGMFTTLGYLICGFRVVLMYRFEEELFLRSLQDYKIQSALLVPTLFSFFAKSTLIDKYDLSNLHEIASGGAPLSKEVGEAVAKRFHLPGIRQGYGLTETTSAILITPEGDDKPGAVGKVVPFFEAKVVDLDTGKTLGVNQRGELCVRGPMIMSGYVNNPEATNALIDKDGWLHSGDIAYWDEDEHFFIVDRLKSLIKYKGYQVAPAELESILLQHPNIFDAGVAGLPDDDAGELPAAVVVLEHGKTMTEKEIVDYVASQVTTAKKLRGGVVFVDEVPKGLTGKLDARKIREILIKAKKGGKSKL
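Material: Luciferase/luciferin reagent mix | Doses: Test compounds dosed from 2 mM stocks in 100% DMSO | Timing: 10 min incubation after luciferase reagent addition, room temperature | Measured by: Luminescence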
APP 5'UTR act = APP 5'UTR luciferase reporter activation | 190,000 compounds, 1% hits | activation, % at 2 µM | SH-SY5Y APP 5'UTR luciferase reporter, luminescence; zero percent = DMSO vehicle wells;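 active = activation above a set limit, based on mean plus 3 SD of controls, cut at about 140% in these data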
FLuc inhib CS = counter-screen for luciferase assay inhibitors: firefly luciferase inhibition | ATPLite firefly luciferase biochemical luminescence, 10 min | 200,000 compounds, 1.5% hits | inhibition, % at 10 µM | P08659;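 active = inhibition above about 50% when tested at 10 µM, limit read from the data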
STAT1 act = STAT1 signaling activation. NIH 3T3 STAT1-luciferase reporter, IFN-gamma, luminescence; 100% = IFN-gamma alone, no compound. 200,000 compounds, 2.6% hits. AID 932. activation (% of control), % at 5.5 µM;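 active = activation above the screen-wide mean activation plus 3 SD, cut at about 130% in these data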;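 also: raw ratio to IFN-gamma control signal so 100% means no change and 0% no light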
Active calls of the source: *; / = not tested or not shown. Shown are actives, neighbours in structure and some others; about 3.5% of the full set was active somewhere.

SMILES | NF-kB neuron act | Pf gamet viab | FLuc stim CS | APP 5'UTR act | FLuc inhib CS | STAT1 act
CCc1ccccc1C1=CC(=O)C[C@H](c2ccc(OC)cc2)C1 | / | 16 | / | / | / | /
CCNS(=O)(=O)c1ccc(NC(=O)c2ccc(Cn3cc([N+](=O)[O-])cn3)o2)cc1 | 1 | 1 | 1 | 10 | 1 | 101
Cc1c(N/C=C/C(=O)c2cccs2)c(=O)n(-c2ccccc2)n1C | 0.91 | / | 1 | 29 | 0 | 128
O=C(NC1CCCCC1)N1CCc2ccccc21 | 2.4 | 3 | 0.8 | 52 | 19 | 129*
CC/C(=N\N=C(/CC)c1ccccc1N)c1ccccc1N | / | 8 | / | / | / | /
COc1cccc(C(=O)Nc2ccc(NC(=O)C3CC3)cn2)c1 | 2.8 | / | 0.6 | 87 | 40 | 122
CC1(C)CC(=O)c2sc(NC(=O)c3ccco3)nc2C1 | 1.4 | / | 0.3 | 38 | 74* | 103
CN(C)/C=N/c1cnc(C(=O)c2ccc(Cl)cc2)n1C | 3.8* | 0 | 0.8 | 19 | 15 | 146*
CCOC(=O)c1ccc2nc(NC(=O)c3ccco3)sc2c1 | 4.6* | / | 0.5 | 277* | 51* | 112
Cc1ccc2c(c1)NCCO2 | 1.1 | 7 | 1.1 | 2 | -6 | 97
COc1cccc(Oc2cc(Cl)nc(N)n2)c1 | / | 16 | / | / | / | /
Cc1csc(NC(=O)Nc2cccc(Cl)c2)n1 | 4.6* | -14 | 0.8 | 119 | 19 | 134*
CCc1ccc(-c2ccc(C(=O)O)cc2)nc1 | 1.7 | -36 | 0.9 | 47 | 8 | 117
Cc1ccc(CCC(=O)Nc2ccccc2F)s1 | 2.2 | -1 | 0.9 | 103 | 10 | 137*
Cc1ccc(C(=O)Cn2ncsc2=N)cc1 | 2.2 | / | 1 | 17 | 0 | 130*
O=c1sc2ccccc2n1CCOc1ccccc1 | 2.6 | 15 | 0.9 | 76 | 13 | 142*
CC(C(=O)O)c1ccc(N2Cc3ccccc3C2=O)cc1 (centres undefined) | 6.2* | / | 0.4 | 74 | 62* | 145*
COc1ccc(/C=N/NC(=O)Cn2cnc3ccccc3c2=O)cc1OC | 1.1 | / | 1.1 | 17 | -5 | 93
CCCCOCCCNC(=O)CN1C(=O)c2ccccc2C1=O | 1.1 | 8 | 1 | -3 | -1 | 106
Cc1nn(-c2ccccc2)c(N)c1Sc1cccc([N+](=O)[O-])c1 | 0.94 | -17 | 1.1 | -15 | -8 | 101
Brc1cccc(-c2nnc(-c3ccccc3)o2)c1 | 1 | 11 | 0.7 | 56 | 34 | 132*
COc1ccc2cc1Oc1ccc(cc1)C[C@H]1c3cc(c(OC)cc3CCN1C)Oc1c(OC)c(OC)cc3c1[C@@H](C2)N(C)CC3 | / | 2 | / | / | / | /
COCn1c(COc2ccc3ccccc3c2)nc2ccccc21 | 3.9* | 10 | 0.4 | 96 | 60* | 138*
CCCC[n+]1ccc(-c2nc3ccc([N+](=O)[O-])cc3[nH]2)cc1 | 1.4 | / | 1 | -2 | -2 | 102
Cc1ccsc1/C=N/NC(=O)c1cccs1 | 2.1 | / | 0.7 | 29 | 32 | 134*
SMILES | NF-kB neuron act | Pf gamet viab | FLuc stim CS | APP 5'UTR act | FLuc inhib CS | STAT1 act
CCn1c(C)nc2cc(C(=O)NNS(=O)(=O)c3ccccc3F)ccc21 | 1.5 | / | 1 | 5 | 2 | 110
Cc1ccsc1/C=C/c1ccc2cccc(O)c2n1 | 5* | 9 | 0.8 | 148* | 23 | 97
N/C(=N\OCc1ccc([N+](=O)[O-])cc1)c1ccccn1 | 1.6 | / | 0 | 34 | 96* | 16
Brc1ccc(/C=N/Nc2ccccn2)cc1 | 3 | 8 | 0.8 | 58 | 16 | 138*
Fc1ccc(-c2cnn3c(-c4cccs4)ccnc23)cc1 | 6.7* | -11 | 0.2 | 220* | 83* | 67
CC(C)Cn1c(SCC(=O)N2CCCc3ccccc32)nc2ccccc2c1=O | / | -12 | / | / | / | /
COc1cc(CNc2ccc(N3CCCC3)cc2)ccc1OCc1ccccc1 | 1.1 | -9 | 0.7 | 84 | 35 | 121
Cn1c(-c2nnn(-c3ccc(F)cc3)n2)cc2ccccc21 | 4.1* | 19 | 0.6 | 159* | 41 | 149*
O=C(Nc1ccc(Cl)cc1)C1=Cc2cc(Cl)ccc2OC1 | 1.3 | / | 1 | / | -3 | 96
O=C(N/N=C1/CCc2ccccc21)C1CC1 | 1.5 | 8 | 1 | 4 | -2 | 113
O=C1OCCC1Sc1nnc(-c2ccc3c(c2)OCO3)o1 (centres undefined) | 0.5 | 8 | 0.4 | -11 | 60* | 78
c1ccc(-c2cc3n(c2)CCc2ccccc2-3)cc1 | 2.9 | / | 1 | 48 | 4 | 130*
O=C(O)c1ncc(-c2ccccc2)cn1 | 0.98 | 11 | 1 | 5 | -4 | 101
CCOC(=O)c1cc(C(=O)NCc2ccc(Cl)cc2Cl)nn1C | 1 | / | 1.1 | 8 | -7 | 95
C=CCn1c(SCC(=O)NCCOC)nc2scc(-c3ccco3)c2c1=O | 0.96 | / | 1 | -17 | -2 | 101
O=C(Nc1ccon1)c1ccc(N2CCCCC2)c([N+](=O)[O-])c1 | 3.2 | 9 | 0.9 | 133 | 12 | 150*
CN(C)CCOc1cc(Cl)cc(Cl)c1 | 4.2* | 2 | 1 | 15 | -2 | 96
COc1cc(/C=C2\SC(=Nc3ccc(Cl)c(C(=O)O)c3)NC2=O)c(Br)c(Br)c1O | / | -11 | / | / | / | /
COCCN(CCOC)C(=O)c1c[nH]c2ccc(S(=O)(=O)N(C)c3ccc(F)cc3)cc2c1=O | 0.97 | -14 | 1.1 | 18 | -8 | 98
CC12CCC(C(=O)Nc3nccs3)(OC1=O)C2(C)C (centres undefined) | 1 | 7 | 1.1 | 8 | -8 | 107
COc1cc(NS(C)(=O)=O)c(OC)cc1NC(=O)c1ccccc1 | 0.98 | / | 1.1 | -29 | -10 | 105
COc1ccc(S(=O)(=O)NNC(=O)Nc2ccc(F)cc2)cc1 | / | -15 | / | / | / | /
Cc1ccc(OCc2nc(-c3cccs3)no2)c([N+](=O)[O-])c1 | 11* | 8 | 0.4 | 198* | 61* | 98
C/C(=N/NC(=O)c1ccoc1C)c1ccc(NC(=O)c2ccncc2)cc1 | 2.1 | -37 | 0.9 | 125 | 7 | 143*
CCc1ccc(C(=O)Nc2cc3c(cc2Cl)OCCCO3)cc1 | 4.6* | / | 0.9 | 89 | 13 | 150*
SMILES | NF-kB neuron act | Pf gamet viab | FLuc stim CS | APP 5'UTR act | FLuc inhib CS | STAT1 act
COc1ccc(/C=N/Nc2nccnc2Cl)cc1 | 3.2 | / | 0.3 | 164* | 70* | 103
CC(C)CNC(=S)N1CCC(C(=O)c2ccc3c(c2)OCCO3)CC1 | 1.3 | 2 | 1.1 | -16 | -6 | 88
COc1cc(C(=O)Nc2ccc(S(=O)(=O)Nc3ncccn3)cc2)c([N+](=O)[O-])cc1OC | 1.1 | / | 1.1 | -2 | -7 | 97
CCOc1ccc(/C(O)=C2\C(=O)C(=O)N(c3cc(C)on3)C2c2ccccc2OC)cc1 (centres undefined) | 1.1 | / | 1 | -5 | 0 | 82
c1ccc(-c2cnc(CSc3nnc4ccccn34)o2)cc1 | 2.5 | / | 1 | 130 | -4 | 137*
CCC(=O)c1ccc(OCc2ccccc2)c(OC)c1 | 2 | / | 0.9 | 71 | 6 | 129*
O=S(=O)(c1ccc(N2CCCC2)cc1)C(F)(F)F | 1.3 | / | 1 | 3 | -4 | 96
Oc1ccc(CN2CCCCC2)c2cccnc12 | 11* | / | 1.1 | -88 | -6 | 99
COc1ccc(N=C2NC(=O)S/C2=C\c2ccc(N(C)C)cc2)cc1 | 1.6 | 4 | 0.8 | 23 | 19 | 132*
c1ccc(-c2ncc3c(ccc4ccccc43)n2)cc1 | 1.2 | / | 0.1 | 113 | 89* | 141*

Bioassay records as filed in PubChem.
